Test results from ChEMBL document CHEMBL3856185, “Discovery of a sulfamate-based steroid sulfatase inhibitor with intrinsic selective estrogen receptor modulator properties” (Eur J Med Chem, 2016).

Legend:
Estrogen receptor [1] = target: T1, Estrogen receptor (Homo sapiens, UniProt P03372); experiment: Agonist activity at ERalpha in estrogen-sensitive human T47D cells assessed as cell proliferation at 0.01 uM after 7 days by MTS assay; assay type: cell-based; settings: 168 h
T1 sequence (P03372 whole entry): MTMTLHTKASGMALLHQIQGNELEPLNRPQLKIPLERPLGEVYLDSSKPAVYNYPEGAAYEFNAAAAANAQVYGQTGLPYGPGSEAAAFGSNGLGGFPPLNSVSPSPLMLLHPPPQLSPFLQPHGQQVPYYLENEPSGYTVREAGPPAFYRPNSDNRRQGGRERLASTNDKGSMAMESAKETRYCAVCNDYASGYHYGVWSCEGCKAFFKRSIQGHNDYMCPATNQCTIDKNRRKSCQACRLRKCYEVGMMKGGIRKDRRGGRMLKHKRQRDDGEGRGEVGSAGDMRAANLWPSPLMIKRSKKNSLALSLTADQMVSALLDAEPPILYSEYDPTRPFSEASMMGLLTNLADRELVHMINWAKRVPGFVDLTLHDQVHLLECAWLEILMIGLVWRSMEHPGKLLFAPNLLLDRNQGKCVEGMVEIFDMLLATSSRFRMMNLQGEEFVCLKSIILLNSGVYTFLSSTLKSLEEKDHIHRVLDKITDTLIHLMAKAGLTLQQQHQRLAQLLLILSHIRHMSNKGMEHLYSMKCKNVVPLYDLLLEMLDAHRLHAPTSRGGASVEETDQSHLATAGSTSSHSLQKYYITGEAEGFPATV
Summary of the method: (§1)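 Seeded 3000 cells/well, 48 h attachment. Compounds diluted from DMSO (final ≤0.1%) in medium, renewed every 2 days for 7 days. Proliferation read by MTS, 4 h at 37 °C, absorbance 490 nm. Control (medium + DMSO) set to 100%. Mean ± SD of triplicates.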

Estrogen receptor [2] = target: T1, Estrogen receptor; experiment: Agonist activity at ERalpha in estrogen-sensitive human T47D cells assessed as cell proliferation at 0.1 uM after 7 days by MTS assay; assay type: cell-based; settings: 168 h; summary of the method: as §1
Estrogen receptor [3] = target: T1, Estrogen receptor; experiment: Agonist activity at ERalpha in estrogen-sensitive human T47D cells assessed as cell proliferation at 1 uM after 7 days by MTS assay; assay type: cell-based; settings: 168 h; summary of the method: as §1
[4] = Cytotoxicity against estrogen-sensitive human T47D cells assessed as reduction in cell proliferation at 5 uM after 7 days by MTS assay; assay type: toxicity, cell-based; settings: 168 h; summary of the method: as §1
Steryl-sulfatase = target: T2, Steryl-sulfatase (Homo sapiens, UniProt P08842); experiment: Inhibition of steroid sulfatase (unknown origin) expressed in HEK293 cells assessed as reduction in transformation of [3H]-E1S to E1 after 2 hrs by liquid scintillation counting; assay type: cell-based
T2 sequence (P08842 whole entry): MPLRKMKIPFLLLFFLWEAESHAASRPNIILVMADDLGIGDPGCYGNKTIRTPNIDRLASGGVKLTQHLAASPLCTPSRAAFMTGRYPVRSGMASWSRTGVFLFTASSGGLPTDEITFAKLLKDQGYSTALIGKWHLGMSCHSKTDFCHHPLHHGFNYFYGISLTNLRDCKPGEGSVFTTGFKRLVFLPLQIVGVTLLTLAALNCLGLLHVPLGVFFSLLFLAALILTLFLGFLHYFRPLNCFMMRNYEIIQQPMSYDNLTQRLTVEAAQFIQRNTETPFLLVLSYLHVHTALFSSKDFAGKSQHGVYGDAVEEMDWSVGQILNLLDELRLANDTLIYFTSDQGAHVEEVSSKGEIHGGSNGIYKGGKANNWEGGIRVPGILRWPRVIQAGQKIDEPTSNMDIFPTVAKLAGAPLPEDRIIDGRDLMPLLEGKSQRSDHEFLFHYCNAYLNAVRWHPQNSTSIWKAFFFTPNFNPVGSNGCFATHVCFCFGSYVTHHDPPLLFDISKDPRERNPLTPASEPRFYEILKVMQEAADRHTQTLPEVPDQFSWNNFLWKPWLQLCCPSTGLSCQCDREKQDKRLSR
Summary of the method: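 Homogenate of STS-overexpressing HEK-293 cells (lysed by 5 freeze (−80 °C)/thaw (4 °C) cycles) incubated 2 h at 37 °C with inhibitors 0.01–1 µM and [3H]-E1S 9 nM adjusted to 1 µM with E1S, in Tris-acetate pH 7.4 with 5 mM EDTA, 10% glycerol. Xylene extraction separated E1 from E1S; scintillation counting; % inhibition vs no-inhibitor control; IC50 from curve; triplicates, mean ± SD.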

[5] = Cytotoxicity against human Saos2 cells assessed as reduction in cell proliferation at 5 to 10 uM after 7 days by MTS assay; assay type: toxicity, cell-based; settings: saos-2, 168 h
Summary of the method: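 Saos-2 cells in phenol-red-free McCoy's 5A with 10% charcoal-stripped FBS. Seeded 3000 cells/well, treated after 24 h with compounds from 1 nM to 10 µM (DMSO ≤0.1% final), renewed every 2 days for 7 days. MTS 2 h at 37 °C, absorbance 490 nm. Control (medium + DMSO) = 100%. Mean ± SD of triplicates.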

[6] = Cytotoxicity against estrogen-sensitive human T47D cells assessed as reduction in cell proliferation at 0.01 to 1 uM after 7 days by MTS assay; assay type: toxicity, cell-based; settings: 168 h; summary of the method: as §1
[7] = target: T3, Estrogen receptor (Homo sapiens) (UniProt P03372); experiment: Antiestrogenic activity at ERalpha in estrogen-sensitive human T47D cells assessed as blockage of E2 stimulated cell proliferation at 5 uM after 7 days in presence of E2 by MTS assay; assay type: cell-based
T3 sequence (whole entry): T1 sequence (P03372 whole entry)
Summary of the method: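 Estrogen-deprived T-47D cells (RPMI, insulin 50 ng/mL, 5% charcoal-stripped FBS) seeded at 3000 cells/well, attached 48 h. Then treated 7 days with compound plus E2 (0.1 nM), medium renewed every 2 days. DMSO final ≤0.1%. MTS added 4 h, A490. Control (medium + DMSO) = 100%. Mean ± SD of triplicates.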

O=C(c1ccc(CN(Cc2ccco2)Cc2ccccc2OCCCN2CCCCC2)cc1)N1CCc2ccc(O)cc2C1
Activity (Estrogen receptor [1]): 96.8% | Activity (Estrogen receptor [2]): 105.9% | Activity (Estrogen receptor [3]): 0%

NS(=O)(=O)Oc1ccc2c(c1)CN(C(=O)c1ccc(CN(Cc3ccccn3)Cc3ccco3)cc1)CC2
Activity [4]: Toxic

O=C(c1ccc(CN(Cc2ccc(OCCCN3CCCCC3)cc2)Cc2ccco2)cc1)N1CCc2ccc(O)cc2C1
Activity (Estrogen receptor [1]): 95.6% | Activity (Estrogen receptor [2]): 119.7% | Activity (Estrogen receptor [3]): 133.7%

O=C(c1ccc(CN(Cc2ccc(O)cc2)Cc2ccco2)cc1)N1CCc2ccc(O)cc2C1
Activity (Estrogen receptor [1]): 108.2% | Activity (Estrogen receptor [2]): 138% | Activity (Estrogen receptor [3]): 200.3%

COc1cc2c(cc1OS(N)(=O)=O)CC[C@@H]1[C@@H]2CC[C@@]2(C)[C@H]1CC[C@@]2(O)Cc1ccccc1
IC50 (Steryl-sulfatase): 0.05 nM

Cc1ccc(CN(Cc2ccc(C(=O)N3CCc4ccc(OS(N)(=O)=O)cc4C3)cc2)Cc2ccco2)s1
Activity [4]: Toxic | IC50 (Steryl-sulfatase): 8.9 nM | Activity [5]: Toxic

O=C(c1ccc(CN(Cc2ccccn2)Cc2ccco2)cc1)N1CCc2ccc(O)cc2C1
Activity (Estrogen receptor [1]): 104.1% | Activity (Estrogen receptor [2]): 103.2% | Activity (Estrogen receptor [3]): 103.5% | Activity [6]: Non-Toxic

Cc1ccc(CN(Cc2ccc(C(=O)N3CCc4ccc(O)cc4C3)cc2)Cc2ccco2)s1
Activity (Estrogen receptor [1]): 97.1% | Activity (Estrogen receptor [2]): 103.2% | Activity (Estrogen receptor [3]): 96.8% | Activity [7]: 84% | Activity [6]: Non-Toxic | Activity [5]: Toxic

Cc1ccc(CN(Cc2ccc(C(=O)N3CCc4ccc(O)cc4C3)cc2)Cc2ccccn2)s1
Activity (Estrogen receptor [1]): 100.6% | Activity (Estrogen receptor [2]): 105.4% | Activity (Estrogen receptor [3]): 78.9%

O=C(c1ccc(CN(CCCn2ccnc2)Cc2ccco2)cc1)N1CCc2ccc(O)cc2C1
Activity (Estrogen receptor [1]): 94.9% | Activity (Estrogen receptor [2]): 98.5% | Activity (Estrogen receptor [3]): 114.6%

O=C(c1ccc(CN(CCN2CCOCC2)Cc2ccco2)cc1)N1CCc2ccc(O)cc2C1
Activity (Estrogen receptor [1]): 108.2% | Activity (Estrogen receptor [2]): 105.9% | Activity (Estrogen receptor [3]): 118.8%

O=C(c1ccc(OCCN2CCCCC2)cc1)c1c(-c2ccc(O)cc2)sc2cc(O)ccc12 [RALOXIFENE]
Activity [4]: Toxic | Activity [5]: Toxic

O=C(c1ccc(CN(CCCn2ccnc2)Cc2ccccn2)cc1)N1CCc2ccc(O)cc2C1
Activity (Estrogen receptor [1]): 102.8% | Activity (Estrogen receptor [2]): 112.9% | Activity (Estrogen receptor [3]): 39.2%

COc1ccc(CN(Cc2ccc(C(=O)N3CCc4ccc(OS(N)(=O)=O)cc4C3)cc2)Cc2ccccn2)cc1
Activity [4]: Toxic

COc1ccc(CN(Cc2ccc(C(=O)N3CCc4ccc(O)cc4C3)cc2)Cc2ccccn2)cc1
Activity [4]: Toxic | Activity (Estrogen receptor [1]): 105.6% | Activity (Estrogen receptor [2]): 104.6% | Activity (Estrogen receptor [3]): 100.9% | Activity [6]: Non-Toxic

O=C(c1ccc(CN(Cc2ccccn2)Cc2ccccc2OCCCN2CCCCC2)cc1)N1CCc2ccc(O)cc2C1
Activity (Estrogen receptor [1]): 102.8% | Activity (Estrogen receptor [2]): 99.8% | Activity (Estrogen receptor [3]): 37.1%

O=C(c1ccc(CN(Cc2ccc(Br)cc2)Cc2ccco2)cc1)N1CCc2ccc(O)cc2C1
Activity (Estrogen receptor [1]): 106.3% | Activity (Estrogen receptor [2]): 109.4% | Activity (Estrogen receptor [3]): 59.2%

O=C(c1ccc(CN(Cc2ccc(OCCCN3CCCCC3)cc2)Cc2ccccn2)cc1)N1CCc2ccc(O)cc2C1
Activity (Estrogen receptor [1]): 105.9% | Activity (Estrogen receptor [2]): 104.5% | Activity (Estrogen receptor [3]): 60.7%
